# Reference: ChEMBL document CHEMBL5030567, “Macrocyclic Inhibitors of HGF-Activating Serine Proteases Overcome Resistance to Receptor Tyrosine Kinase Inhibitors and Block Lung Cancer Progression” (J Med Chem, 2021)
# Active and inactive are the calls of the source. No cut-off for these calls is given here.
# How the values were obtained:
# NCI-H596 = experiment: Antitumor activity against human NCI-H596 cells xenografted in hHGF knock in NSG mouse assessed as tumor growth inhibition at 20 mg/kg, ip administered daily for 14 to 16 days; type: functional, organism-based; conditions: time 14-16 day
# [1] = target: T1, Suppressor of tumorigenicity 14 protein (Homo sapiens, UniProt Q9Y5Y6); experiment: Inhibition of recombinant human N-terminal met-His6-tagged matriptase catalytic domain (Gly596 to Val855 residues) expressed in Escherichia coli using Boc-QAR-AMC as substrate preincubated for 30 mins followed by substrate addition by fluorescence based assay
# T1 sequence (Q9Y5Y6 whole entry): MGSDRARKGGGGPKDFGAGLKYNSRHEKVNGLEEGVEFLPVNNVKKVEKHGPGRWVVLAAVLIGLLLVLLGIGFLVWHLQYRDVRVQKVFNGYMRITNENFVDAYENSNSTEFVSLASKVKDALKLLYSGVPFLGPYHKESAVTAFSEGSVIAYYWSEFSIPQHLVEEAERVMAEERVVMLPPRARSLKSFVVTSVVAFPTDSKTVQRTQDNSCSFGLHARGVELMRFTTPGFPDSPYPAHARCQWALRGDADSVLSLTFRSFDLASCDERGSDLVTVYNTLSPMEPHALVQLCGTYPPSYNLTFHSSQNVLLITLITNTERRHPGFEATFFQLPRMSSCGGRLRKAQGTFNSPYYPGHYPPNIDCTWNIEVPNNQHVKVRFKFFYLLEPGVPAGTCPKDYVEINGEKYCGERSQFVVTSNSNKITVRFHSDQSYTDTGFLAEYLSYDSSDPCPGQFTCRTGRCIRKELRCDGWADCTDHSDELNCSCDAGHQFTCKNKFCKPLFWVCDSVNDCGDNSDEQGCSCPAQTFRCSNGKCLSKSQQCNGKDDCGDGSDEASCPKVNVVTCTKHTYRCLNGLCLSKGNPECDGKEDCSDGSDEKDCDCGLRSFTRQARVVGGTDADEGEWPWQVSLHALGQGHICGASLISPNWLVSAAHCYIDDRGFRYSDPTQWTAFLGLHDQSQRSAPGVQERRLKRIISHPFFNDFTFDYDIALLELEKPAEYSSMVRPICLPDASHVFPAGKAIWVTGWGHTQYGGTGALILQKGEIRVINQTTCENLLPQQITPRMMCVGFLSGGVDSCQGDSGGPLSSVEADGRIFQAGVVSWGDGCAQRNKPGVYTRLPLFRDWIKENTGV
# Outline: (§1)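 Inhibitor in 11-point serial dilution (0-20 µM final, 2% DMSO) pre-incubated 30 min at room temperature with enzyme in TNC buffer (25 mM Tris, 150 mM NaCl, 5 mM CaCl2, 0.01% Triton X-100, pH 8). […] Hepsin activated beforehand 24 h at 37°C. Fluorescence ex 380/em 460 nm kinetic; four-parameter fit of velocities; mean of three experiments.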
# Serine protease hepsin [2] = target: T2, Serine protease hepsin (Homo sapiens, UniProt P05981); experiment: Inhibition of recombinant human C-terminal 10-His tagged hepsin (Arg45 to Leu417) expressed in mouse myeloma cells using Boc-QAR-AMC as substrate preincubated for 30 mins followed by substrate addition by fluorescence based assay; type: single protein; outline: as §1
# [3] = Toxicity in NSG mouse assessed as body weight loss at 10 to 50 mg/kg, ip administered for 7 days; type: organism-based; conditions: in vivo, dose 10-50 mg/kg, time 7 day
# [4] = Toxicity in hHGF knock in NSG mouse xenografted with human NCI-H596 cells at 20 mg/kg, ip administered daily for 14 to 16 days; type: organism-based; conditions: in vivo, time 14-16 day
# [5] = Stability in human liver microsomes assessed as half life; type: ADME, Microsome
# [6] = Solubility of compound at pH 7.4; type: physicochemical; conditions: buffer
# [7] = Stability in mouse liver microsomes assessed as half life; type: ADME, Microsome
# Serine protease hepsin [8] = target: T2, Serine protease hepsin; experiment: Inhibition of recombinant human C-terminal 10-His tagged hepsin (Arg45 to Leu417) expressed in mouse myeloma cells mediated pro-HGF activation preincubated for 30 mins followed by pro-HGF addition and measured after 1 hr by immunoblotting analysis
# Outline: (§2)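 Recombinant pro-HGF (10 ng) incubated one hour with matriptase (1 nM), hepsin (10 nM) or HGFA (5 nM), with or without inhibitor. Processing detected by immunoblot with a polyclonal antibody recognizing pro-HGF and the HGF alpha and beta chains; active HGF served as positive control.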
# [9] = target: T3, Hepatocyte growth factor activator serine protease (Homo sapiens) (UniProt Q04756); experiment: Inhibition of recombinant human HGFA serine protease domain mediated pro-HGF activation preincubated for 30 mins followed by pro-HGF addition and measured after 1 hr by immunoblotting analysis; outline: as §2
# T3 sequence (whole entry): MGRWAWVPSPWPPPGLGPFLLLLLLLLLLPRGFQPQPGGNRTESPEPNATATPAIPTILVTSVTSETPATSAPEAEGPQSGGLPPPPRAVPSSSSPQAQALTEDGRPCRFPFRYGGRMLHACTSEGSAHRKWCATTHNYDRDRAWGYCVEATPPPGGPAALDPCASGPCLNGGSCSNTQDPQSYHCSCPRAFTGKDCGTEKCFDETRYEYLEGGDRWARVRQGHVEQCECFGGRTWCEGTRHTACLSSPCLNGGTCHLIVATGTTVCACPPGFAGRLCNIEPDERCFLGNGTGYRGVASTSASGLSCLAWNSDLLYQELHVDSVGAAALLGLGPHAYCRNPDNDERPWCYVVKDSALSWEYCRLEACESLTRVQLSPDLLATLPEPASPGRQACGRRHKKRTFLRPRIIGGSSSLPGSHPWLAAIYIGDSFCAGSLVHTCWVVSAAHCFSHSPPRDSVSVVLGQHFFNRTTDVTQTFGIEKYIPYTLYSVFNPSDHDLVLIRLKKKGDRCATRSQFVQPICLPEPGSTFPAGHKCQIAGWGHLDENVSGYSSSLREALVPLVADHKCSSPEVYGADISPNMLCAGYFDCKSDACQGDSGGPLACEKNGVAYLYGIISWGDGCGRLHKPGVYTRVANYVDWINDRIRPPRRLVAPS
# [10] = Stability in mouse plasma assessed as half life; type: ADME, cell-free
# [11] = Stability in human plasma assessed as half life; type: ADME, cell-free
# [12] = Toxicity in NSG mouse at 20 mg/kg, ip administered daily for 7 days; type: organism-based; conditions: in vivo, time 7 day
# EBC-1 = experiment: Cytotoxicity against human EBC-1 cells assessed as reduction in cell viability preincubated with compound and pro-HGF for 24 hrs followed by JNJ-38877605 addition and measured after 48 hrs by CellTiter-Glo assay; type: functional, cell-based; conditions: time 72.0 hrs
# Outline: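 EBC-1 cells pre-incubated 24 h with pro-HGF (100 ng/ml) with or without compound (1 µM), then given MET kinase inhibitor JNJ-38877605 (25 nM). Viability read by CellTiter-Glo after 48 h. Means±S.E.M., n=3; one-way ANOVA with Dunnett's test.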
# HCC827 [13] = experiment: Cytotoxicity against human HCC827 cells assessed as reduction in cell viability at 0.1 to 1 uM after 72 hrs by crystal violet staining based assay; conditions: dose 0.1-1 µM
# [14] = Half life in mouse plasma at 20 mg/kg, ip; type: ADME, organism-based; conditions: in vivo, 20 mg/kg
# HCC827 [15] = experiment: Inhibition of pro-HGF stimulated wound healing in human HCC827 cells preincubated for 30 mins followed by pro-HGF stimulation and measured after 24 hrs by crystal violet staining based assay; type: functional, cell-based
# Outline: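 HCC827 monolayers grown to confluence, serum-starved overnight, then scratched. Cells were pre-incubated 30 min with inhibitor (10 µM) and stimulated with HGF or pro-HGF for 24 h. Wells stained with crystal violet to score closure. n=3; one-way ANOVA versus pro-HGF alone.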
# [16] = Plasma protein binding in mouse assessed as unbound fraction; type: ADME, cell-free
# [17] = Acute toxicity in NSG mouse at 10 to 50 mg/kg, ip administered for 7 days; type: organism-based; conditions: in vivo, dose 10-50 mg/kg, time 7 day
# [18] = target: T4, Suppressor of tumorigenicity 14 protein (Homo sapiens) (UniProt Q9Y5Y6); experiment: Inhibition of recombinant human N-terminal met-His6-tagged matriptase catalytic domain (Gly596 to Val855 residues) expressed in Escherichia coli mediated pro-HGF activation preincubated for 30 mins followed by pro-HGF addition and measured after 1 hr by immunoblotting analysis; outline: as §2
# T4 sequence (whole entry): T1 sequence (Q9Y5Y6 whole entry)
# HCC827 [19] = experiment: Cytotoxicity against human HCC827 cells assessed as reduction in cell viability at 0.1 to 1 uM after 72 hrs in presence of pro-HGF by crystal violet staining based assay; conditions: dose 0.1-1 µM
# T2 sequence (P05981 1-162 limits assumed): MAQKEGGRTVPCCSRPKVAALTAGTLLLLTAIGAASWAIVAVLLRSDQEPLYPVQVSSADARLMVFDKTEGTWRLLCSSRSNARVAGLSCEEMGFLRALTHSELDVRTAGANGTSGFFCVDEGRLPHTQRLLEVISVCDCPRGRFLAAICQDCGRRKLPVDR
# T2 sequence (P05981 163-417 limits assumed): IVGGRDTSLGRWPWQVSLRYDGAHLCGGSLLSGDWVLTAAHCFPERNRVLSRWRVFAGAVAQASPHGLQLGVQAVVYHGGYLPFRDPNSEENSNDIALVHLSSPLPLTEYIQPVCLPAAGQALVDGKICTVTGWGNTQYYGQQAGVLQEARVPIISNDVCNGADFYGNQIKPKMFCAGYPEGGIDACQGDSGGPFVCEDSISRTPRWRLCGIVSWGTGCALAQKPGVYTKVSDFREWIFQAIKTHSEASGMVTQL
smiles,measurement,setting,value
CC(=O)N[C@H]1CC(=O)NCCCC[C@@H](C(=O)N[C@@H](CCCNC(=N)N)C(=O)c2nc3ccccc3s2)NC(=O)[C@H](CC(C)C)NC1=O,Activity,NCI-H596,Active
same,IC50,[1],2.2 nM
same,IC50,Serine protease hepsin [2],11 nM
same,Activity,[3],Non-Toxic
same,Activity,[4],Non-Toxic
same,t1/2,[5],> 2.42 h
same,solubility,[6],11 µM
same,t1/2,[7],> 2.42 h
same,inhibition,Serine protease hepsin [8],Active
same,inhibition,[9],inactive
same,t1/2,[10],3.7 h
same,t1/2,[11],> 4.82 h
same,Activity,[12],Non-Toxic
same,Activity,EBC-1,Active
same,Activity,HCC827 [13],inactive
same,t1/2,[14],8.7 h
same,inhibition,HCC827 [15],Active
same,fraction unbound,[16],0.286
same,Activity,[17],Non-Toxic
same,inhibition,[18],Active
same,Activity,HCC827 [19],Active
